Results as given in ChEMBL document CHEMBL1275447 (Antimicrob Agents Chemother, 2008).
≈ marks a conversion by molar mass, not a printed value. Calls of active or inactive are those of the source. No cut-off for these calls is given here.

Columns and labels:
[1] = fT>MIC in neutropenic mouse infected with Pseudomonas aeruginosa isolate 1050 at 500 mg administered as 4 hr infusion; type: functional
Method in brief: (§1)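 Mouse fT>MIC was modelled with first-order one-compartment serum PK and 25.2% binding. Mice were neutropenic (cyclophosphamide) with uranyl nitrate renal impairment. Subcutaneous doses were 5.5, 2.25, 4.5, 4.5, 4.5, 4.5, 0.75, 0.375 mg/kg at 0, 0.5, 1.5, 2.5, 3.5, 4.5, 6, 7.5 h per 8-h interval over 24 h.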

[2] = fT>MIC in neutropenic mouse infected with Pseudomonas aeruginosa isolate 988 at 500 mg administered as 4 hr infusion; type: functional; method in brief: as §1
[3] = fT>MIC in neutropenic mouse infected with Pseudomonas aeruginosa isolate 1082 at 500 mg administered as 1 hr infusion; type: functional
Method in brief: (§2)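 Free-drug time above MIC simulated from one-compartment mouse serum PK (25.2% protein binding). The mice were cyclophosphamide-neutropenic and uranyl nitrate-renally impaired. Regimen was subcutaneous 10, 15, 2.5, 1.25, 0.5, 0.25 mg/kg at 0, 0.5, 2.5, 4, 5.5, 7 h, repeated every 8 h over 24 h.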

[4] = fT>MIC in human infected with Pseudomonas aeruginosa isolate 931 at 500 mg administered as 1 hr infusion; type: functional
[5] = fT>MIC in neutropenic mouse infected with Pseudomonas aeruginosa isolate 886 at 500 mg administered as 4 hr infusion; type: functional; method in brief: as §1
[6] = fT>MIC in neutropenic mouse infected with Pseudomonas aeruginosa isolate 906 at 500 mg administered as 4 hr infusion; type: functional; method in brief: as §1
[7] = AUC in healthy human at 500 mg administered as 1 hr infusion; type: ADME, organism-based; details: plasma, iv
[8] = fT>MIC in human infected with Pseudomonas aeruginosa isolate 906 at 500 mg administered as 1 hr infusion; type: functional
Pseudomonas aeruginosa [9] = assay: Antibacterial activity against Pseudomonas aeruginosa isolate 1060 by microdilution method; type: functional
Method in brief: (§3)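 CLSI broth microdilution in cation-adjusted Mueller-Hinton broth (20–25 mg/liter Ca, 10–12.5 mg/liter Mg). Standard inoculum 10⁵ CFU/ml, incubated in ambient air. Clinical hospital isolates.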

[10] = fT>MIC in human infected with Pseudomonas aeruginosa isolate 1052 at 500 mg administered as 4 hr infusion; type: functional
[11] = fT>MIC in human infected with Pseudomonas aeruginosa isolate 1060 at 500 mg administered as 1 hr infusion; type: functional
[12] = fT>MIC in neutropenic mouse infected with Pseudomonas aeruginosa isolate 1006 at 500 mg administered as 4 hr infusion; type: functional
[13] = Half-life in Pseudomonas aeruginosa ATCC 27853 infected neutropenic ICR mouse at 10 mg/kg, sc administered as single dose 2 hrs postinfection; type: ADME, organism-based; design: dose 10 mg/kg, route subcutaneous; details: in vivo
Method in brief: (§4)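 Neutropenic mice (cyclophosphamide ip 150 and 100 mg/kg, 4 and 1 days before inoculation) with uranyl nitrate 5 mg/kg ip 3 days before, for renal impairment. Thigh infection with ATCC 27853 at 10⁶ CFU/ml, 0.1 ml per thigh. Single sc doses 2 h later. Intracardiac blood from 6–12 mice per time point, eight time points over 4 h. Serum assayed by HPLC (linear 0.5–40 μg/ml). One-compartment first-order fit.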

[14] = fT>MIC in neutropenic mouse infected with Pseudomonas aeruginosa isolate 869 at 500 mg administered as 1 hr infusion; type: functional; method in brief: as §2
[15] = fT>MIC in human infected with Pseudomonas aeruginosa isolate 1082 at 500 mg administered as 1 hr infusion; type: functional
[16] = fT>MIC in human infected with Pseudomonas aeruginosa isolate 944 at 500 mg administered as 1 hr infusion; type: functional
Pseudomonas aeruginosa [17] = assay: Antibacterial activity against Pseudomonas aeruginosa isolate 1036 by microdilution method; type: functional
[18] = AUC in Pseudomonas aeruginosa ATCC 27853 infected neutropenic ICR mouse at 500 mg administered as 4 hr infusion; type: ADME, organism-based; details: plasma, iv
[19] = fT>MIC in human infected with Pseudomonas aeruginosa isolate 1050 at 500 mg administered as 4 hr infusion; type: functional
[20] = fT>MIC in human infected with Pseudomonas aeruginosa isolate 1062 at 500 mg administered as 1 hr infusion; type: functional
[21] = fT>MIC in human infected with Pseudomonas aeruginosa isolate 993 at 500 mg administered as 4 hr infusion; type: functional
[22] = Half-life in Pseudomonas aeruginosa ATCC 27853 infected neutropenic ICR mouse at 50 mg/kg, sc administered as single dose 2 hrs postinfection; type: ADME, organism-based; design: dose 50 mg/kg, route subcutaneous; details: in vivo; method in brief: as §4
[23] = Elimination rate constant in Pseudomonas aeruginosa ATCC 27853 infected neutropenic ICR mouse at 10 mg/kg, sc administered as single dose 2 hrs postinfection; type: ADME, organism-based; design: dose 10 mg/kg, route subcutaneous; details: in vivo; method in brief: as §4
[24] = fT>MIC in neutropenic mouse infected with Pseudomonas aeruginosa isolate 869 at 500 mg administered as 4 hr infusion; type: functional; method in brief: as §1
[25] = fT>MIC in neutropenic mouse infected with Pseudomonas aeruginosa isolate 1062 at 500 mg administered as 4 hr infusion; type: functional; method in brief: as §1
Pseudomonas aeruginosa [26] = assay: Antibacterial activity against Pseudomonas aeruginosa isolate 944 at 4 ug/ml after 24 hrs; type: functional, organism-based
[27] = fT>MIC in neutropenic mouse infected with Pseudomonas aeruginosa isolate 1055 at 500 mg administered as 1 hr infusion; type: functional; method in brief: as §2
[28] = Tmax in Pseudomonas aeruginosa ATCC 27853 infected neutropenic ICR mouse at 10 mg/kg, sc administered as single dose 2 hrs postinfection by HPLC; type: ADME, organism-based; design: dose 10 mg/kg, route subcutaneous; details: in vivo; method in brief: as §4
Pseudomonas aeruginosa [29] = assay: Antibacterial activity against Pseudomonas aeruginosa isolate 1052 by microdilution method; type: functional; method in brief: as §3
Pseudomonas aeruginosa [30] = assay: Antibacterial activity against Pseudomonas aeruginosa isolate 931 by fractionation study; type: functional
[31] = fT>MIC in human infected with Pseudomonas aeruginosa isolate 988 at 500 mg administered as 4 hr infusion; type: functional
[32] = fT>MIC in neutropenic mouse infected with Pseudomonas aeruginosa isolate 886 at 500 mg administered as 1 hr infusion; type: functional; method in brief: as §2
[33] = fT>MIC in human infected with Pseudomonas aeruginosa isolate 896 at 500 mg administered as 1 hr infusion; type: functional
Pseudomonas aeruginosa [34] = assay: Antibacterial activity against Pseudomonas aeruginosa isolate 931 by microdilution method; type: functional; method in brief: as §3
[35] = fT>MIC in human infected with Pseudomonas aeruginosa isolate 1058 at 500 mg administered as 4 hr infusion; type: functional
[36] = fT>MIC in human infected with Pseudomonas aeruginosa isolate 927 at 500 mg administered as 4 hr infusion; type: functional
[37] = Tmax in Pseudomonas aeruginosa ATCC 27853 infected neutropenic ICR mouse at 150 mg/kg, sc administered as single dose 2 hrs postinfection by HPLC; type: ADME, organism-based; design: dose 150 mg/kg, route subcutaneous; details: in vivo; method in brief: as §4
[38] = fT>MIC in human infected with Pseudomonas aeruginosa isolate 988 at 500 mg administered as 1 hr infusion; type: functional
[39] = fT>MIC in neutropenic mouse infected with Pseudomonas aeruginosa isolate 944 at 500 mg administered as 4 hr infusion; type: functional; method in brief: as §1
[40] = Cmax in Pseudomonas aeruginosa ATCC 27853 infected neutropenic ICR mouse at 500 mg administered as 1 hr infusion; type: ADME, organism-based; design: dose 500 mg; details: in vivo, iv

**Q.** Which results are given for C[C@@H](O)[C@H]1C(=O)N2C(C(=O)O)=C(S[C@@H]3CN[C@H](CNS(N)(=O)=O)C3)[C@H](C)[C@H]12 [DORIPENEM]?
**A.** fT>MIC [1]: 52.5%; fT>MIC [2]: 0%; fT>MIC [3]: 55%; fT>MIC [4]: 27.5%; fT>MIC [5]: 100%; fT>MIC [6]: 70%; AUC at 1 h [7]: 32.6 µg·h/mL; fT>MIC [8]: 40%; MIC (Pseudomonas aeruginosa [9]): 4 mg/L (≈ 9.51 µM); fT>MIC [10]: 80%; fT>MIC [11]: 27.5%; fT>MIC [12]: 0%; half-life [13]: 24.6 min; fT>MIC [14]: 90%; fT>MIC [15]: 55%; fT>MIC [16]: 27.5%; MIC (Pseudomonas aeruginosa [17]): 2 mg/L (≈ 4.76 µM); AUC at 4 h [18]: 34.4 µg·h/mL; fT>MIC [19]: 55%; fT>MIC [20]: 72.5%; fT>MIC [21]: 100%; half-life [22]: 20.4 min; k el at 2 h [23]: 0.000467 s⁻¹; fT>MIC [24]: 100%; fT>MIC [25]: 95%; Activity (Pseudomonas aeruginosa [26]): inactive; fT>MIC [27]: 75%; Tmax [28]: 15 min; MIC (Pseudomonas aeruginosa [29]): 1 mg/L (≈ 2.38 µM); MIC (Pseudomonas aeruginosa [30]): 3 mg/L (≈ 7.13 µM); fT>MIC [31]: 0%; fT>MIC [32]: 90%; fT>MIC [33]: 17.5%; MIC (Pseudomonas aeruginosa [34]): 4 mg/L (≈ 9.51 µM); fT>MIC [35]: 65%; fT>MIC [36]: 0%; Tmax [37]: 13.2 min; fT>MIC [38]: 17.5%; fT>MIC [39]: 52.5%; Cmax [40]: 28.4 µg/mL
